Test results as given in ChEMBL document CHEMBL1140345, “Conformational constraint in oxazolidinone antibacterials. Synthesis and structure-activity studies of (azabicyclo[3.1.0]hexylphenyl)oxazolidinones” (2005).
Converted amounts (≈) assume the structure as drawn.

Assays:
Enterococcus faecalis [1] = assay: Minimum inhibitory concentration against Enterococcus faecalis UC9217; format: functional
How it was run: (§1)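 Broth microdilution MIC following the NCCLS M7-A4 approved standard for dilution susceptibility testing of aerobically growing bacteria. The method is taken as accurate to within one dilution.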

[2] = tested on: Staphylococcus epidermidis; assay: Minimum inhibitory concentration against methicillin-resistant Staphylococcus epidermidis UC12084
Haemophilus influenzae [3] = assay: Minimum inhibitory concentration against ampicillin-reisitant Haemophilus influenzae UC30063; format: functional; how it was run: as §1
Staphylococcus aureus [4] = assay: Minimum inhibitory concentration against methicillin, ciprofloxacin, rifampin, imipenem-resistant Staphylococcus aureus UC12673; format: functional
How it was run: (§2)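 MIC determined by standard broth microdilution following the NCCLS M7-A4 approved standard for dilution susceptibility testing of aerobically growing bacteria.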

Streptococcus pneumoniae [5] = assay: Minimum inhibitory concentration against penicillin-susceptible Streptococcus pneumoniae UC9912; format: functional; how it was run: as §1
Staphylococcus aureus [6] = assay: Minimum inhibitory concentration against methicillin-susceptible Staphylococcus aureus UC9213; format: functional; how it was run: as §2
Escherichia coli [7] = assay: Minimum inhibitory concentration against Escherichia coli UC6674; format: functional; how it was run: as §1
Streptococcus pneumoniae [8] = assay: Minimum inhibitory concentration against penicillin-susceptible Streptococcus pneumoniae UC9912; Range is 1-2 ug/mL; format: functional; how it was run: as §1
[9] = tested on: Staphylococcus epidermidis; assay: Minimum inhibitory concentration against methicillin-resistant Staphylococcus epidermidis UC12084; Range is 1-2 ug/mL
[10] = tested on: Staphylococcus epidermidis; assay: Minimum inhibitory concentration against methicillin-resistant Staphylococcus epidermidis UC12084; Range is from 1-2 ug/mL
Haemophilus influenzae [11] = assay: Minimum inhibitory concentration against ampicillin-reisitant Haemophilus influenzae UC30063; Range is from 8-16 ug/mL; format: functional; how it was run: as §1
Enterococcus faecalis [12] = assay: Minimum inhibitory concentration against Enterococcus faecalis UC9217; Range is from 2-4 ug/mL; format: functional; how it was run: as §1
Streptococcus pneumoniae [13] = assay: Minimum inhibitory concentration against penicillin-susceptible Streptococcus pneumoniae UC9912; Range is from 0.5-1 ug/mL; format: functional; how it was run: as §1
Moraxella catarrhalis = assay: Minimum inhibitory concentration Moraxella catarrhalis; format: functional; how it was run: as §1
Haemophilus influenzae [14] = assay: Minimum inhibitory concentration against ampicillin-reisitant Haemophilus influenzae UC30063; Range is 8-16 ug/mL; format: functional; how it was run: as §2
Staphylococcus aureus [15] = assay: Minimum inhibitory concentration against methicillin, ciprofloxacin, rifampin, imipenem-resistant Staphylococcus aureus UC12673; Range is 1-2 ug/mL; format: functional; how it was run: as §2
Enterococcus faecalis [16] = assay: Minimum inhibitory concentration against Enterococcus faecalis UC9217; Range is 1-2 ug/mL; format: functional; how it was run: as §1
Staphylococcus aureus [17] = assay: Minimum inhibitory concentration against methicillin-susceptible Staphylococcus aureus UC9213; Range is 2-4 ug/mL; format: functional; how it was run: as §2
[18] = tested on: Staphylococcus epidermidis; assay: Minimum inhibitory concentration against methicillin-resistant Staphylococcus epidermidis UC12084; Range is 0.5-1 ug/mL
Staphylococcus aureus [19] = assay: Minimum inhibitory concentration against methicillin, ciprofloxacin, rifampin, imipenem-resistant Staphylococcus aureus UC12673; Range is 2-4 ug/mL; format: functional; how it was run: as §2
Escherichia coli [20] = assay: Minimum inhibitory concentration against Escherichia coli UC6674; Range is 16-32 ug/mL; format: functional; how it was run: as §1
[21] = Haemophilus influenzae, read-out: MIC
[22] = Streptococcus pneumoniae, read-out: MIC

Compound | MIC (Enterococcus faecalis [1]) [µg/mL] | MIC [2] [µg/mL] | MIC (Haemophilus influenzae [3]; [21]) [µg/mL] | MIC (Staphylococcus aureus [4]) [µg/mL] | MIC (Streptococcus pneumoniae [5]; [22]) [µg/mL] | MIC (Staphylococcus aureus [6]) [µg/mL] | MIC (Escherichia coli [7]) [µg/mL] | other results
CC(=O)NC[C@H]1CN(c2cc(F)c(N3C[C@@H]4[C@H](C3)[C@H]4NC(=O)CO)c(F)c2)C(=O)O1 | 8 (≈ 18.8 µM) | 4 (≈ 9.42 µM) | 64 (≈ 151 µM) | 16 (≈ 37.7 µM) | 2 (≈ 4.71 µM) | 16 (≈ 37.7 µM) | > 64 | 
CC(=O)NC[C@H]1CN(c2cc(F)c(N3C[C@@H]4[C@H](C3)[C@H]4C(=O)Nc3nccs3)c(F)c2)C(=O)O1 | 0.5 (≈ 1.05 µM) | 0.25 (≈ 0.524 µM) | > 64 | 1 (≈ 2.09 µM) | 0.13 (≈ 0.272 µM) | 2 (≈ 4.19 µM) |  | 
CC(=O)NC[C@H]1CN(c2cc(F)c(N3C[C@@H]4[C@H](C3)[C@H]4C(=O)Nc3ccc4c(c3)OCO4)c(F)c2)C(=O)O1 | 1 (≈ 1.94 µM) | 0.5 (≈ 0.972 µM) | > 64 | 1 (≈ 1.94 µM) | 0.5 (≈ 0.972 µM) | 1 (≈ 1.94 µM) |  | 
O=C(NC[C@H]1CN(c2cc(F)c(N3C[C@@H]4[C@H](C3)[C@H]4C(=O)O)c(F)c2)C(=O)O1)C(Cl)Cl | 0.5 (≈ 1.08 µM) | 0.5 (≈ 1.08 µM) | 4 (≈ 8.62 µM) | 0.5 (≈ 1.08 µM) | 0.5 (≈ 1.08 µM) | 1 (≈ 2.15 µM) |  | 
CCC(=O)NC[C@H]1CN(c2cc(F)c(N3C[C@@H]4[C@H](C3)[C@H]4C(=O)O)c(F)c2)C(=O)O1 | 1 (≈ 2.44 µM) |  | 8 (≈ 19.5 µM) | 1 (≈ 2.44 µM) |  | 2 (≈ 4.89 µM) |  | MIC (Streptococcus pneumoniae [8]): 2 µg/mL (≈ 4.89 µM); MIC [9]: 2 µg/mL (≈ 4.89 µM)
CC(=O)NC[C@H]1CN(c2cc(F)c(N3C[C@@H]4[C@H](C3)[C@H]4C(N)=O)c(F)c2)C(=O)O1 | 2 (≈ 5.07 µM) | 2 (≈ 5.07 µM) | 32 (≈ 81.1 µM) | 4 (≈ 10.1 µM) | 1 (≈ 2.54 µM) | 4 (≈ 10.1 µM) | > 64 | 
CC(=O)NC[C@H]1CN(c2cc(F)c(N3C[C@@H]4[C@H](C3)[C@H]4NC(=O)Nc3ccccc3)c(F)c2)C(=O)O1 | 2 (≈ 4.12 µM) | 2 (≈ 4.12 µM) | > 64 | 4 (≈ 8.24 µM) | 1 (≈ 2.06 µM) | 8 (≈ 16.5 µM) | > 64 | 
CCC(=O)NC[C@H]1CN(c2cc(F)c(N3C[C@@H]4[C@@H](N)[C@@H]4C3)c(F)c2)C(=O)O1 |  |  |  | 4 (≈ 10.5 µM) |  | 4 (≈ 10.5 µM) |  | MIC [10]: 2 µg/mL (≈ 5.26 µM); MIC (Haemophilus influenzae [11]): 16 µg/mL (≈ 42.1 µM); MIC (Enterococcus faecalis [12]): 4 µg/mL (≈ 10.5 µM); MIC (Streptococcus pneumoniae [13]): 1 µg/mL (≈ 2.63 µM)
CNC(=O)[C@H]1[C@@H]2CN(c3c(F)cc(N4C[C@H](CNC(C)=O)OC4=O)cc3F)C[C@@H]21 | 1 (≈ 2.45 µM) | 1 (≈ 2.45 µM) | 16 (≈ 39.2 µM) | 2 (≈ 4.9 µM) | 0.5 (≈ 1.22 µM) | 2 (≈ 4.9 µM) | > 64 | 
CC(=O)NC[C@H]1CN(c2cc(F)c(N3C[C@@H]4[C@H](C3)[C@H]4C(=O)NCc3ccccn3)c(F)c2)C(=O)O1 | 1 (≈ 2.06 µM) | 1 (≈ 2.06 µM) | > 64 | 4 (≈ 8.24 µM) | 0.5 (≈ 1.03 µM) | 4 (≈ 8.24 µM) |  | 
CC(=O)NC[C@H]1CN(c2ccc(N3CCOCC3)c(F)c2)C(=O)O1 [LINEZOLID] |  | 1 (≈ 2.96 µM) |  |  |  |  | > 64 | MIC (Moraxella catarrhalis): 4 µg/mL (≈ 11.9 µM); MIC (Haemophilus influenzae [14]): 16 µg/mL (≈ 47.4 µM)
CC(=O)NC[C@H]1CN(c2cc(F)c(N3C[C@@H]4[C@@H](O)[C@@H]4C3)c(F)c2)C(=O)O1 |  | 1 (≈ 2.72 µM) | 16 (≈ 43.6 µM) |  | 1 (≈ 2.72 µM) |  | > 64 | MIC (Staphylococcus aureus [15]): 2 µg/mL (≈ 5.44 µM); MIC (Enterococcus faecalis [16]): 2 µg/mL (≈ 5.44 µM); MIC (Staphylococcus aureus [17]): 4 µg/mL (≈ 10.9 µM)
CC(=O)NC[C@H]1CN(c2cc(F)c(N3C[C@@H]4[C@@H](N)[C@@H]4C3)c(F)c2)C(=O)O1 (stereo in doubt; 18b) |  |  |  |  | 0.5 (≈ 1.36 µM) |  |  | MIC [18]: 1 µg/mL (≈ 2.73 µM); MIC (Staphylococcus aureus [19]): 4 µg/mL (≈ 10.9 µM); MIC (Haemophilus influenzae [3]): 8 µg/mL (≈ 21.8 µM); MIC (Enterococcus faecalis [16]): 2 µg/mL (≈ 5.46 µM); MIC (Escherichia coli [20]): 32 µg/mL (≈ 87.3 µM); MIC (Staphylococcus aureus [17]): 4 µg/mL (≈ 10.9 µM)
CC(=O)NC[C@H]1CN(c2cc(F)c(N3C[C@@H]4[C@@H](N)[C@@H]4C3)c(F)c2)C(=O)O1 (stereo in doubt) | 4 (≈ 10.9 µM) | 1 (≈ 2.73 µM) |  | 4 (≈ 10.9 µM) |  | 8 (≈ 21.8 µM) | > 64 | MIC (Haemophilus influenzae [3]): 32 µg/mL (≈ 87.3 µM); MIC (Streptococcus pneumoniae [5]): 1 µg/mL (≈ 2.73 µM)
CC(=O)NC[C@H]1CN(c2ccc(N3C[C@H]4C[C@H]4C3)c(F)c2)C(=O)O1 | 2 (≈ 6 µM) | 1 (≈ 3 µM) | 32 (≈ 96 µM) | 2 (≈ 6 µM) | 1 (≈ 3 µM) | 2 (≈ 6 µM) | > 64 | 
